Data from PubChem BioAssay.
Some of the results follow. Calls of active or inactive are those of the source.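 The calls were made as follows, unless noted: active = at 20 µM dose, 40% or more inhibition averaged across four replicates; inactive = the rest.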

Experiment: inhibition of PEG-3 promoter luciferase signal – cell-based, HeLa, luciferase reporter, single concentration, confirmation (AID 602417)
Settings: HeLa PEG-Prom luciferase reporter, luminescence, overnight; at 20 µM; stronger effect = higher value

inhibition, active:
c1ccc(C(=NNc2nc3ccccc3s2)c2ccccn2)cc1 61%
CCN1CCN(c2nc(Nc3cc(OC)ccc3OC)nc(Nc3cc(OC)ccc3OC)n2)CC1 70%
COc1ccc2c(c1)c(=Cc1ccc(N(C)C)cc1)c1cc(-c3ccccc3)[n+](C)n12 97.8%
Cc1ccc(C)c(S(=O)(=O)N2CCN(c3ncnc4sccc34)CC2)c1 69.5%
CNC(=O)c1ccsc1NC(=O)c1ccc(S(=O)(=O)N2CCc3ccccc32)cc1 52.4%
COc1cccc2c1C(=O)c1c(O)c3c(c(O)c1C2=O)CC(O)(C(C)=NNC(=O)c1ccc(Cl)c(Cl)c1)CC3OC1CC(N)C(O)C(C)O1 (configuration not stated) 96.6%
COc1ccc2sc(-c3ccc(S(C)(=O)=O)cc3)c(C#Cc3cncn3C)c2c1 51.8%
CN1OC[C@@H]2CN(S(=O)(=O)c3cccc(C(F)(F)F)c3)[C@H](c3ccc(-c4cc5ccccc5o4)cc3)C[C@@H]21 52.7%
CCCc1cc(=O)n2[nH]c(C)c(-c3ccc(Cl)cc3)c2n1 51.5%
O=C(NCCN1CCOCC1)c1ccc(/C=C2\Sc3ccccc3N(Cc3ccc(F)cc3)C2=O)cc1 42.8%
O=C(Nc1cccc(-c2cccc(Cl)c2)c1)C1CCN(C2CCC2)CC1 92.8%
Oc1ccc2ccccc2c1N=Nc1nccs1 82.7%
O=C(CSc1nc(Nc2ccccc2)nc(N2CCOCC2)n1)Nc1cc(Cl)ccc1O 78.8%
O=c1[nH]c(=S)[nH]c(O)c1/C=C1\C=Nc2ccccc21 47.7%
COc1ccc(OC)c(Cc2cnc3nc(N)nc(N)c3c2C)c1 66.8%
COc1ccc(-c2cc(C(=O)N(C)Cc3ccc(OC)c(OC)c3OC)c3ccccc3n2)cc1OC 60.4%
Cc1ccc(OCC(=O)c2cc(C)n(Cc3ccco3)c2C)c([N+](=O)[O-])n1 71.5%
CN(Cc1ccccc1F)C(=O)C(Cc1ccccc1)NC(=O)c1ccccc1 (configuration not stated) 48.7%
COc1ccc(CN(C)C(=O)c2cc(-c3ccc(C)cc3C)nc3ccccc23)c(OC)c1OC 75.2%
CCOc1ccc2nc(N(CCCN(C)C)C(=O)c3ccc(C(=O)c4ccccc4)cc3)sc2c1 97.7%
CN(O)C(=S)c1ccccc1 89.1%
COc1ccc2[nH]c(=O)c(CN(Cc3cccnc3)S(=O)(=O)c3ccccc3F)cc2c1 56.7%
CCn1cc(CN2CCC(C(=O)Nc3cccc(-c4cccc(Cl)c4)c3)CC2)cn1 94.5%
CSc1nc(N)c(C#N)c(-c2ccccc2Cl)c1C#N 70.6%
CCCCNc1c(-c2cccc(Sc3ccc(OC)cc3)c2)nc2ccccn12 95.6%

inhibition, inactive:
CC(C)CN(C(=O)COC(=O)c1ccc2ccccc2c1)c1c(N)n(Cc2ccccc2)c(=O)[nH]c1=O 34.1%
Cc1nc(SCC(=O)Nc2cc(C)on2)c2c(C)c(C)sc2n1 33.6%
Cc1ccc(-c2nc3ccccc3[nH]2)cc1NC(=O)c1sc2ccccc2c1Cl -5.64%
Cc1c(C(=O)Nc2cccc(Cl)c2)cn2c(nc3ccccc32)c1C#N 10.5%
NS(=O)(=O)c1ccc(N=Nc2c(O)[nH]c3ccc(Br)cc23)cc1 0.42%
Cc1nnc(SCC(=O)N2c3ccccc3C(C)(c3ccc(Cl)cc3)CC2(C)C)s1 (configuration not stated) 38.4%
Cc1ccc(C(NC(=O)C2CCN(CCOc3ccc(Cl)cc3Cl)CC2)c2ccccn2)cc1 (configuration not stated) 36.9%

Experiment: NF-kB reporter suppression in CF airway cells – cell-based, GFP fluorescence, single concentration, confirmation (AID 602472; in the data active = inhibition above about 40%;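 also: stimulus PAF is a Pseudomonas aeruginosa filtrate and not platelet activating factor; plate controls were DMSO wells with stimulus for no effect and unstimulated DMSO wells for full effect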)
Settings: KKLEB CF airway cells, PAF-induced NF-kB-GFP fluorescence, overnight; at 5 µM; stronger effect = higher value
Method in brief: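 Material – KKLEB NFkB-GFP reporter cells · Buffer or medium – medium with 2% FBS for cells, serum-free medium for stimulus · Incubation – 2 h pretreatment, overnight stimulation · Signal – reporter fluorescence (GFP) · Also added – Pseudomonas aeruginosa filtrate (PAF) as NFkB-activating stimulus · Doses – 5 µM single dose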

inhibition, inactive:
CC(C)CC1C(=O)N(Cc2cn(CC3CCCCC3)nn2)CCS(=O)(=O)N1Cc1ccc(-c2ccc(Cl)cc2)cc1 (configuration not stated) 32.8%
COc1ccc(NC(=O)c2cc(-c3cc(OC)c(OC)c(OC)c3)nc3ccccc23)c(OC)c1 24.8%
COc1ccc(-c2ccc(CN3C(CC(C)C)C(=O)N(Cc4cn(CC5CCCCC5)nn4)CCS3(=O)=O)cc2)cn1 (configuration not stated) 36.1%
Cc1ccc(Cc2c(-c3ccco3)nc3ccc(Cl)cn23)cc1 -82.3%
CC1(C)O[C@@H]2CC3C4C[C@H](F)C5=CC(=O)C=CC5(C)C4C(O)CC3(C)[C@]2(C(=O)CO)O1 (some centres not stated) 27.4%
COc1ccc(CNC(=O)/C(C#N)=C/c2cccc(OC)c2OC)cc1 34.1%
CCOC(=O)C(C(=O)c1ccccc1)C(c1ccccc1)c1nccc2ccccc12 (configuration not stated) 14.4%
c1nnc2c3c4c(sc3ncn12)CCC4 22.1%

inhibition, active:
COc1ccc(CN(C)C(=O)c2cc(-c3ccc(C)cc3C)nc3ccccc23)c(OC)c1OC 61.6%
COc1ccc2[nH]c(=O)c(CN(Cc3cccnc3)S(=O)(=O)c3ccccc3F)cc2c1 86.3%
